Scp-1 inhibitor = blocks human Scp-1 phosphatase activity. Q9GZU7. Recombinant Scp1, phosphopeptide, malachite green phosphate absorbance. inhibition, % at 20 µM. 340,000 compounds, 0.88% hits. AID 493091;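 active = inhibition above about 50% at 20 µM, limit read from the data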
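Times: enzyme reaction 45 min at room temperature, colour 5 min, stabilisation 30 min. Material: SCP-1 catalytic fragment, aa 76-261. Medium: Acidic Tris acetate buffer with magnesium and detergent. Signal: colorimetric free-phosphate detection, absorbance 630 nm. Read-out basis: % inhibition of SCP-1 phosphate liberation. Reagent: Phosphorylated 17-residue peptide substrate.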
SUMO1-SIM PPI = SUMO1-SIM interaction modulation; P63165; SUMO1 binding to a labelled peptide, TR-FRET, 1 h; inhibition, % at 20 µM; 360,000 compounds, 0.33% hits; in the data active = inhibition above about 37%
DNMT1 block = inhibitors of human DNMT1; 360,000 compounds, 0.83% hits; inhibition (reported as % activation of signal), % at 10 µM; DNMT1 molecular beacon, Hinp1I cleavage, fluorescence; P26358; in the data active = inhibition above about 50%
LMPTP inh = LMPTP (human) inhibition; recombinant LMPTP-A, OMFP fluorogenic substrate, fluorescence intensity; inhibition, % at 20 µM; 360,000 compounds, 0.22% hits; AID 651560;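 active = compounds that cut the enzyme signal by at least half of the control window in the single-dose screen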
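Test system: LMPTP-A phosphatase enzyme. Amount: LMPTP-A at 0.625 nM final in the reaction. Reagent: OMFP substrate, 400 µM final. Times: 50 min at room temperature. Signal: endpoint fluorescence intensity from OMFP dephosphorylation. Read-out basis: % inhibition. Benchmarks: no-enzyme and uninhibited controls.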
STEP block = blocks human striatal-enriched tyrosine phosphatase; P54829; recombinant STEP, OMFP fluorogenic substrate, fluorescence; inhibition, % at 20 µM; 360,000 compounds, 0.25% hits; AID 588621;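 active = inhibition at 20 µM, scaled per plate between control wells, above about 37%, limit read from the data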
Target sequence (P54829 whole entry, looked up): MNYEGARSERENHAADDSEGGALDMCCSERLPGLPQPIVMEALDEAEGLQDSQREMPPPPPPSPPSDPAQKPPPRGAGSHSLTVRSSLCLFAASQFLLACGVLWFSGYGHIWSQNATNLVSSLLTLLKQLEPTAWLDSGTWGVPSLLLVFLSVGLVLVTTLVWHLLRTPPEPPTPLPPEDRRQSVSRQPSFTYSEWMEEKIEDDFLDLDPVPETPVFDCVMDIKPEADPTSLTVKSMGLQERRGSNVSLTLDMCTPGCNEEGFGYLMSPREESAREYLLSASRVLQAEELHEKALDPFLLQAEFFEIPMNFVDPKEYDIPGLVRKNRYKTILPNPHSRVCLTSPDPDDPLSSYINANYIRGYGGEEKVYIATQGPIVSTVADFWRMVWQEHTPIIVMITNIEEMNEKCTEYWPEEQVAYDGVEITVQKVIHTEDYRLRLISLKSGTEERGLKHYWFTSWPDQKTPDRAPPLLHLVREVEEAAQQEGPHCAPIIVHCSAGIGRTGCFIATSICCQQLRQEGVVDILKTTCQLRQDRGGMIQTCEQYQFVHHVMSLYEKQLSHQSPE
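Test system: STEP tyrosine phosphatase / Reagent: OMFP at 25 µM / Doses: 20 µM, 1% DMSO / Read-out: percent inhibition scaled to no-enzyme and uninhibited-enzyme controls, plate-pattern corrected / Detection: FITC-channel fluorescence of OMFP product / Medium: Bis-Tris buffer pH 6.0, 2.5 mM DTT, 0.005% Tween 20 / Schedule: 20 min at room temperature, dark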
Each line names hits and unclear results; the compound was inactive in the other large screens. A selection: hits, their analogues and other compounds. The true share with any hit is near 1.7%.

CC1(C(=O)NS(=O)(=O)c2ccccc2)CCN1C(=O)Cc1cc(F)ccc1F (centres undefined)	none (no result: Scp-1 inhibitor)
O=Cc1cccn1-c1c(C(=O)O)cnn1-c1ccccc1	SUMO1-SIM PPI 42
CC(C)NC(=O)c1sc(=S)n2c1[nH]c(=O)c1ccc(C(=O)NCCc3ccc(Cl)cc3)cc12	STEP block 40
CCc1nnc(NC(=O)CSc2ncnc3c2oc2ccccc23)s1	SUMO1-SIM PPI 65.5
O=C(Nc1ccc(N2CCOCC2)cc1)c1csc(COCCO)n1	none (no result: Scp-1 inhibitor)
CC(C)C[C@H]1CNC(=O)C(=O)N1C[C@H](Cc1ccc(O)cc1)NC(=O)CC12CC3CC(CC(C3)C1)C2	none (no result: Scp-1 inhibitor, DNMT1 block, STEP block)
O=C(Nc1cccnc1Cl)c1cc(-c2cccc(O)c2)on1	SUMO1-SIM PPI 72
CCC(CC)c1nnc(NC(=O)COc2ccc3c(C)cc(=O)oc3c2)s1	none
CC1CCN(C(=O)c2cc3ccccc3cc2O)CC1	none
Cc1cc(N2CCN(C(=O)Oc3ccc([N+](=O)[O-])cc3)CC2)c2ccccc2n1	LMPTP inh 51 (no result: Scp-1 inhibitor, DNMT1 block, STEP block)
Cc1ccc(S(=O)(=O)N(C)C)cc1NC(=O)CSc1nncs1	none
CCOC(=O)c1ccc(Nc2sc(C(=O)c3cccc([N+](=O)[O-])c3)c(N)c2C#N)cc1	SUMO1-SIM PPI 52.7
COc1ccc(C2=CC3=C(Br)C(=O)C(C)(OC(=O)c4cccs4)C(=O)C3=CO2)cc1 (centres undefined)	SUMO1-SIM PPI 44.0
O=C(Nc1ccc(Nc2ccncc2)cc1)c1ccc(Nc2ccnc3ccc([N+](=O)[O-])cc23)cc1	SUMO1-SIM PPI 128, LMPTP inh 78, STEP block 85
CCOC(=O)Cc1cc(=O)n(-c2nc3ccccc3s2)[nH]1	SUMO1-SIM PPI 38
Nc1c(S(=O)(=O)O)cc(NC(=O)c2ccccc2)c2c1C(=O)c1ccccc1C2=O	Scp-1 inhibitor 71, SUMO1-SIM PPI 69
CN1C(=O)/C(=N\OC(=O)c2cccc3ccccc23)c2ccccc21	none
O=C(CCl)Nc1cccc(Oc2ccccc2)c1	none
O=C(CSc1nnc(-c2cccc(Br)c2)o1)NCC1CCCO1 (centres undefined)	none (no result: Scp-1 inhibitor)
O=C(O)c1cccc(NC(=S)NC(NC(=O)c2ccccc2[N+](=O)[O-])C(Cl)(Cl)Cl)c1 (centres undefined)	none
CCOc1cc(/C=N/Nc2ccc(S(=O)(=O)Nc3ccccc3C(=O)O)cc2[N+](=O)[O-])cc(Cl)c1O	SUMO1-SIM PPI 66.3 (no result: Scp-1 inhibitor)
CC[n+]1ccc2cc(OC)c(OC)cc2c1Cc1ccc(OC)c(OC)c1	Scp-1 inhibitor 96
CC(OC(=O)c1ccc(NC(=O)CC#N)cc1)C(=O)Nc1ccc(Oc2ccccc2)cc1 (centres undefined)	SUMO1-SIM PPI 54.0 (no result: Scp-1 inhibitor)
O=C(O)COc1ccc(/C=N/n2c(COc3ccccc3)nc3ccccc3c2=O)cc1	SUMO1-SIM PPI 57
CN(C)CCCNC(=O)C(=O)NCC(c1cccs1)S(=O)(=O)c1ccc(F)cc1 (centres undefined)	none
Cc1ccc2oc(-c3cccc(NC(=S)NC(=O)c4cccs4)c3)nc2c1	none
CCOc1ccc(-c2nnc(-c3snc(-c4ccc(F)cc4)c3N=CN(C)C)o2)cc1	SUMO1-SIM PPI 47
CC(C)=CCC[C@H](C)C[C@@H]1CC2=C(C(=O)OC(C)(C)O2)[C@H](c2ccc(Cl)cc2)O1	none (no result: Scp-1 inhibitor)
O=C(COC(=O)Cc1c(Cl)cccc1Cl)Nc1ccc2[nH]c(=O)[nH]c2c1	SUMO1-SIM PPI 55
CCCOc1ccc(CNC(=O)c2ccc3nc(N4CCOCC4)sc3c2)cc1	none
COc1ccc(-c2nc(CS(=O)CC(=O)N3CCOCC3)c(C)o2)cc1OC (centres undefined)	none
Cc1ccc(C(C)C)cc1OCC(=O)Nc1ccc(N2CCCCC2)cc1	none
Nc1nonc1-c1nc2ccccc2n1CC(=O)N/N=C/c1ccc(-c2cccc(C(=O)O)c2)o1	Scp-1 inhibitor 72
O=C(NNC(=O)c1cnccn1)c1ccc(Cl)c(Cl)c1	none
Cc1cc(N=NC(=O)c2ccccc2)ccc1O	DNMT1 block 58
COc1ccc2sc3cccc(NCCN(C)C)c3c(=O)c2c1	DNMT1 block 55.5 (no result: Scp-1 inhibitor)
O=C1NN=C(CSc2n[nH]c(=S)s2)CS1	SUMO1-SIM PPI 49.5
CCc1ccc(C=C2SC(=S)N(CCCC(=O)Nc3ccc(C(=O)O)cc3)C2=O)cc1	LMPTP inh 59 (no result: Scp-1 inhibitor)

Bioassay records from PubChem BioAssay.
